# Assay results pooled from the literature.
# pIC50, pKd, pKi: −log10 of the molar value.
# CA1: Carbonic anhydrase 1 (CA1, Homo sapiens, UniProt P00915)
# ADRA2A: Alpha-2A adrenergic receptor (ADRA2A, Homo sapiens, UniProt P08913)
# SLC18A2: Synaptic vesicular amine transporter (SLC18A2, Homo sapiens, UniProt Q05940)
# LATS1: Serine/threonine-protein kinase LATS1 (LATS1, Homo sapiens, UniProt O95835)
Structure (SMILES),target,test,setting,quantity,result
CN(C)CCC(c1ccccc1)c1ccccn1 (centres unmarked),CA1,"enzyme activity, inhibitor, absorbance",pH 7.4,pIC50,4.69
COc1ccc(Cl)cc1N1CCN(Cc2cccnc2Oc2ccc(-c3c(C)c(=O)[nH]c(=O)n3C)c(C)c2)CC1,ADRA2A,"ligand displacement, radioligand",,pKi,7.12
O=c1n(CCCN2CCN(c3cccc(Cl)c3)CC2)nc2ccccn12,SLC18A2,"transporter uptake, inhibitor",,pIC50,5.56
c1cc(-c2ccc(C3CCNCC3)cc2)c2cc[nH]c2n1,LATS1,"target engagement in cells, BRET",,pIC50,< 4.30
Cc1ccc(N2CCN(Cc3cccnc3Oc3ccc(-c4c(C)c(=O)[nH]c(=O)n4C)c(C)c3)CC2)cc1C,ADRA2A,"ligand displacement, radioligand",,pKi,6.26
Cc1cc(-c2ccnc3[nH]cc(F)c23)cc(F)c1[C@@]1(O)[C@H](C)CN(C2CCS(=O)(=O)CC2)C[C@@H]1C,LATS1,"binding, TR-FRET",,pKd,8.60
Cc1cc(Oc2ncccc2CN2CCN(c3cccc4ccccc34)CC2)ccc1-c1c(C)c(=O)[nH]c(=O)n1C,ADRA2A,"ligand displacement, radioligand",,pKi,6.73
COc1cc2nc(N(C)CCCNC(=O)C3CCCO3)nc(N)c2cc1OC (centres unmarked),SLC18A2,"transporter uptake, inhibitor",,pIC50,6.60
COc1cc(C)c(/C=C/C(C)=C/C=C/C(C)=C/C(=O)O)c(C)c1C,"Carbonic anhydrase 2 (CA2, Homo sapiens, UniProt P00918)","enzyme activity, inhibitor, absorbance",pH 7.4,pIC50,4.90
O=C(c1ccc(OCCN2CCCCC2)cc1)c1c(-c2ccc(O)cc2)sc2cc(O)ccc12,SLC18A2,"transporter uptake, inhibitor, radiometric",cell membranes,pIC50,6.90
Clc1ccc(C2(c3ccc(-c4ccnc5[nH]ccc45)cc3)CCNCC2)cc1,LATS1,"target engagement in cells, BRET",,pIC50,5.65
Cc1cnc(Nc2ccc(OCCN3CCCC3)cc2)nc1Nc1cccc(S(=O)(=O)NC(C)(C)C)c1,SLC18A2,"transporter uptake, inhibitor, radiometric",cell membranes,pIC50,6.38
Cc1cc(-c2ccnc3[nH]cc(F)c23)cc(F)c1[C@@]1(O)[C@H](C)CN(C(=O)CN)C[C@@H]1C,LATS1,"target engagement in cells, BRET",,pIC50,8.21
CCc1nn(CCCN2CCN(c3cccc(Cl)c3)CC2)c(=O)n1CCOc1ccccc1,SLC18A2,"transporter uptake, inhibitor, radiometric",cell membranes,pIC50,6.18
Cc1cc(Oc2ncccc2CN2CCN(c3ccc(F)cc3F)CC2)ccc1-c1c(C)c(=O)[nH]c(=O)n1C,ADRA2A,"ligand displacement, radioligand",,pKi,6.49
CN1CCC(=C2c3ccccc3CC(=O)c3sccc32)CC1,CA1,"enzyme activity, inhibitor, absorbance",pH 7.4,pIC50,4.99
Cc1cc(Oc2ncccc2CN2CCN(CCc3ccccc3)CC2)ccc1-c1c(C)c(=O)[nH]c(=O)n1C,ADRA2A,"ligand displacement, radioligand",,pKi,5.60
Cc1cc(C#CC2(O)CCCCC2)cc2c1cc(C(=O)O)n2-c1ccccc1,"Microphthalmia-associated transcription factor (Homo sapiens, UniProt O75030)","binding, ITC",,pKd,5.46
Cc1cc(Oc2ncccc2CN2CCN(c3ccc(C(F)(F)F)cn3)CC2)ccc1-c1c(C)c(=O)[nH]c(=O)n1C,ADRA2A,"ligand displacement, radioligand",,pKi,5.89
O=C1Nc2ccc(Cl)cc2[C@@](C#CC2CC2)(C(F)(F)F)O1,SLC18A2,"transporter uptake, inhibitor",,pIC50,5.21
